Reference: ChEMBL document CHEMBL1135791, “Lysergamides of isomeric 2,4-dimethylazetidines map the binding orientation of the diethylamide moiety in the potent hallucinogenic agent N,N-diethyllysergamide (LSD)” (J Med Chem, 2002)
Where “and” joins values, the source holds several entries; their conditions need not be identical. Identical values can stand only once.

Key:
D(1A) dopamine receptor [1] = target: T1, D(1A) dopamine receptor (Mus musculus, UniProt Q61616); experiment: Binding affinity towards Dopamine receptor D1
Method in brief: (§1)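 Screening-panel competition binding. […] Each Ki was replicated 2–3 times and is reported as mean ± SEM from nonlinear fitting. Receptor source and radioligand are not given beyond an online protocol.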

Rattus norvegicus [2] = experiment: Compound was evaluated for the percentage of rats disrupted following a dose of 0.02 mg/kg and 0.049 uM/kg; type: functional
Method in brief: (§2)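 LSD-trained rats (0.08 mg/kg ip vs saline, two-lever, FR50) were given the test drug ip 30 min before extinction sessions, with ≥8 rats per dose. A session was scored as disrupted if 50 presses on one lever were not completed within 5 min. The value is the percentage of rats disrupted at each dose.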

Rattus norvegicus [3] = experiment: Compound was evaluated for the percentage of rats selecting the drug lever (SDL) following a dose of 0.08 mg/kg and 0.194 uM/kg; type: functional
Rattus norvegicus [4] = experiment: Compound was evaluated for the percentage of rats disrupted following a dose of 0.01 mg/kg and 0.025 uM/kg; type: functional; method in brief: as §2
Rattus norvegicus [5] = experiment: Compound was evaluated for the percentage of rats selecting the drug lever (SDL) following a dose of 0.02 mg/kg and 0.049 uM/kg; type: functional
[6] = target: 5-hydroxytryptamine receptor 2B (Homo sapiens, UniProt P41595); experiment: Binding affinities towards 5-hydroxytryptamine 2B receptor; method in brief: as §1
[7] = target: 5-hydroxytryptamine receptor 1E (Homo sapiens, UniProt P28566); experiment: Binding affinity towards 5-hydroxytryptamine 1E receptor; method in brief: as §1
D(2) dopamine receptor = D(2) dopamine receptor (Homo sapiens, UniProt P14416); experiment: Binding affinity towards Dopamine receptor D2
Rattus norvegicus [8] = experiment: Compound was evaluated for the percentage of rats selecting the drug lever (SDL) following a dose of 0.01 mg/kg and 0.025 uM/kg; type: functional
Histamine H1 receptor = Histamine H1 receptor (Homo sapiens, UniProt P35367); experiment: Binding affinity towards Histamine H1 receptor
Method in brief: (§3)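 Screening-panel competition binding. Each Ki was replicated 2–3 times and is reported as mean ± SEM from nonlinear fitting. Receptor source and radioligand are not given beyond an online protocol.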

Rattus norvegicus [9] = experiment: Compound was evaluated for effective dose measured in mg/kg following a dose of 0.02 mg/kg and 0.049 uM/kg (95%CI); type: functional
[10] = target: 5-hydroxytryptamine receptor 5A (Homo sapiens, UniProt P47898); experiment: Binding affinities towards 5-hydroxytryptamine 5A receptor
[11] = target: T2, 5-hydroxytryptamine receptor 1A (Homo sapiens, UniProt P08908); experiment: Binding affinity towards 5-hydroxytryptamine 1A receptor using [3H]8-OH-DPAT as radioligand
T2 sequence (P08908 whole entry): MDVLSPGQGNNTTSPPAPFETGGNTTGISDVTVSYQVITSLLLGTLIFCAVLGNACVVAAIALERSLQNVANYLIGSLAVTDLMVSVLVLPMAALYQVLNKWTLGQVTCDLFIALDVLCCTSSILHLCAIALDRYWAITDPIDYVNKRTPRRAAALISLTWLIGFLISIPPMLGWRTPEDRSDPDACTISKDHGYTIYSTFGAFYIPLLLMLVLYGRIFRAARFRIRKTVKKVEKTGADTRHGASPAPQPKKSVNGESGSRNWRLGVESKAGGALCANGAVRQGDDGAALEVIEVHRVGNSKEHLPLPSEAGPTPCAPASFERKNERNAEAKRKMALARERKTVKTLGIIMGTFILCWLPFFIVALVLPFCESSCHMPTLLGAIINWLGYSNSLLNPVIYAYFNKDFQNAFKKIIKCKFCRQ

Rattus norvegicus [12] = experiment: Compound was evaluated for the percentage of rats selecting the drug lever (SDL) following a dose of 0.04 mg/kg and 0.097 uM/kg; type: functional
[13] = target: T3, 5-hydroxytryptamine receptor 1D (Homo sapiens, UniProt P28221); experiment: Binding affinities towards 5-hydroxytryptamine 1D receptor alpha; method in brief: as §1
[14] = target: 5-hydroxytryptamine receptor 6 (Homo sapiens, UniProt P50406); experiment: Binding affinities towards 5-hydroxytryptamine 6 receptor; method in brief: as §3
Rattus norvegicus [15] = experiment: Compound was evaluated for effective dose measured in mg/kg following a dose of 0.04 mg/kg and 0.097 uM/kg (95%CI); range 0.007-0.016; type: functional
Rattus norvegicus [16] = experiment: Effective dose in rats as nmol/kg after 0.04 mg/kg, 0.093 uM/kg dose (95%CI); type: functional
Rattus norvegicus [17] = experiment: Percentage of rats selecting the drug lever (SDL) after 0.01 mg/kg, 0.023 uM/kg dose; type: functional
D(1B) dopamine receptor = D(1B) dopamine receptor (Homo sapiens, UniProt P21918); experiment: Binding affinity towards Dopamine receptor D5; method in brief: as §3
D(3) dopamine receptor = D(3) dopamine receptor (Homo sapiens, UniProt P35462); experiment: Binding affinity towards Dopamine receptor D3
D(4) dopamine receptor = target: T4, D(4) dopamine receptor (Homo sapiens, UniProt P21917); experiment: Binding affinity towards Dopamine receptor D4; method in brief: as §3
T4 sequence (P21917 whole entry): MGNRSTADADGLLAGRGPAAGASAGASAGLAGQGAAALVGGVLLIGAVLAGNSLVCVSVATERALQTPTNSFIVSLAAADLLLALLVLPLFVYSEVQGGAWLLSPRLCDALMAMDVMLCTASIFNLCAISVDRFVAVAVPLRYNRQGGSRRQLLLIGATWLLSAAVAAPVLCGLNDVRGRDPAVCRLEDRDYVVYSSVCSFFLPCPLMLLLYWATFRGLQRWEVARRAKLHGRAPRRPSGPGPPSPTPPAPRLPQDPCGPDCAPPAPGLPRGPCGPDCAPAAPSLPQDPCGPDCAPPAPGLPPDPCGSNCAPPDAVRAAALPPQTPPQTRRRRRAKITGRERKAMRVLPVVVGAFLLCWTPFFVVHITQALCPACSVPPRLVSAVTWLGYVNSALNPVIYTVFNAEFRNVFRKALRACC

Rattus norvegicus [18] = experiment: Percentage of rats selecting drug lever (SDL) after 0.08 mg/kg, 0.186 uM/kg dose; type: functional
Rattus norvegicus [19] = experiment: Percentage of rats disrupted after 0.02 mg/kg, 0.046 uM/kg dose; type: functional; method in brief: as §2
Rattus norvegicus [20] = experiment: Percentage of rats selecting drug lever (SDL) after 0.04 mg/kg, 0.093 uM/kg dose; type: functional
D(1A) dopamine receptor [21] = target: T1, D(1A) dopamine receptor; experiment: Binding affinities towards Dopamine receptor D1; method in brief: as §1
Rattus norvegicus [22] = experiment: Effective dose as nmol/kg after 0.02 mg/kg, 0.046 uM/kg dose (95%CI); type: functional
Rattus norvegicus [23] = experiment: Percentage of rats disrupted after 0.08 mg/kg, 0.186 uM/kg dose (95%CI); type: functional; method in brief: as §2
Rattus norvegicus [24] = experiment: Percentage of rats selecting the drug lever (SDL) after 0.02 mg/kg, 0.046 uM/kg dose; type: functional
Rattus norvegicus [25] = experiment: Percentage of rats disrupted after 0.01 mg/kg, 0.023 uM/kg dose; type: functional; method in brief: as §2
[26] = target: T3, 5-hydroxytryptamine receptor 1D; experiment: Binding affinity towards 5-hydroxytryptamine 1D receptor alpha using [3H]8-OH-DPAT as radioligand
Rattus norvegicus [27] = experiment: Percentage of rats disrupted after 0.04 mg/kg, 0.093 uM/kg dose; type: functional; method in brief: as §2

T3 sequence (P28221 whole entry): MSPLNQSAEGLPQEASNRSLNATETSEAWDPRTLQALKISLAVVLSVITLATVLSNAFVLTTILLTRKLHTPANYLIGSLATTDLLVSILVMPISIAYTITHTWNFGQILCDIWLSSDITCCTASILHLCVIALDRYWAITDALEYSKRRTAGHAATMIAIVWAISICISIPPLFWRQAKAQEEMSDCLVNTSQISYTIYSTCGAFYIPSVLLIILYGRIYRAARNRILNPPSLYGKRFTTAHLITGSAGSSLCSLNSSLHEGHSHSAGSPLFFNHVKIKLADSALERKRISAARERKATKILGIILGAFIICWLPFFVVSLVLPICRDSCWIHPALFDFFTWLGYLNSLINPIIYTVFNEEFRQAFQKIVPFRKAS
Sequence of D(2) dopamine receptor (P14416 whole entry): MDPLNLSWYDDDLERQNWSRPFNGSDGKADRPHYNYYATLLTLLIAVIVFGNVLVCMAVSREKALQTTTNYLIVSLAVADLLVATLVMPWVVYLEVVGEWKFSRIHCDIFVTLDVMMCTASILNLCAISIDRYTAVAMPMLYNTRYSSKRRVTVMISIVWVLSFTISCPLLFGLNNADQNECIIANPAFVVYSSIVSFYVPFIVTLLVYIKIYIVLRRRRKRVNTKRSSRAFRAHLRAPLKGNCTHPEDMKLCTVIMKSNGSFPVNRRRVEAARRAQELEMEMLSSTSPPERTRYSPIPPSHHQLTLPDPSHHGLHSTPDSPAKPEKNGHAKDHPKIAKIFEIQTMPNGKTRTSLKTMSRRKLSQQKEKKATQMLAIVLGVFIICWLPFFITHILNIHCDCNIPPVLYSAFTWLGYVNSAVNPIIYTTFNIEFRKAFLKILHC
Sequence of 5-hydroxytryptamine receptor 1E (P28566 whole entry): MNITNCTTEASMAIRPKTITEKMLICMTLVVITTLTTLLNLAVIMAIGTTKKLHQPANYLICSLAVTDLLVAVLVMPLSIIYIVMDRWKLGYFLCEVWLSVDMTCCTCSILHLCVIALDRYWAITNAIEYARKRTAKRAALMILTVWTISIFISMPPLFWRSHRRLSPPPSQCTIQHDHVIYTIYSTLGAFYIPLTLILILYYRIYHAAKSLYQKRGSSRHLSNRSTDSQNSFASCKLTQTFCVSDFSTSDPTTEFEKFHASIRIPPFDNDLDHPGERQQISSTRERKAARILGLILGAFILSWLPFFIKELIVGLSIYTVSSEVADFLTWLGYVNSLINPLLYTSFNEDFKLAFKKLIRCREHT
T1 sequence (Q61616 whole entry): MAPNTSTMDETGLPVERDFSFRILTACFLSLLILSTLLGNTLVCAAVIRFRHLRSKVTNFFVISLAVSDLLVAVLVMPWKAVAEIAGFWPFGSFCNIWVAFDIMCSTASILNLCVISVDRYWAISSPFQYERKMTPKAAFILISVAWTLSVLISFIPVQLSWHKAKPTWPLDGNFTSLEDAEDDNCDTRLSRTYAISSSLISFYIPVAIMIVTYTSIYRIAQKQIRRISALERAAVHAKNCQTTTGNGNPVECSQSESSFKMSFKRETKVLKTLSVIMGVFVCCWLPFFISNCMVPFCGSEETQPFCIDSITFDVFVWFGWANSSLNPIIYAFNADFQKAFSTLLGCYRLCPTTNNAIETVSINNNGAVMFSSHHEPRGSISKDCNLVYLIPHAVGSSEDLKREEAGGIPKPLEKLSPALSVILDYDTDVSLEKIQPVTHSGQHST
Sequence of 5-hydroxytryptamine receptor 6 (P50406 whole entry): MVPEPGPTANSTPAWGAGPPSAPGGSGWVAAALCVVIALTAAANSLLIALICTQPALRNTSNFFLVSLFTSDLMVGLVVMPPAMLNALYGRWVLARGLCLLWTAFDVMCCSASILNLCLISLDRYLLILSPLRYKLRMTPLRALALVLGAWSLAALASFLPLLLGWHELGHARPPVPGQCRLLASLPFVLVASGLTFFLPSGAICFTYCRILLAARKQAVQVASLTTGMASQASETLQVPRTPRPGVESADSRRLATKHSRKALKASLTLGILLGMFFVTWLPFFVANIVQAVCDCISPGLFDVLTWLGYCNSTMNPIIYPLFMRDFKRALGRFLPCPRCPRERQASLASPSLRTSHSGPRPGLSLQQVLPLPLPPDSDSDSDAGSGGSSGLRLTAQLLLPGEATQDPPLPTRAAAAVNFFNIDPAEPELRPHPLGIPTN
Sequence of D(3) dopamine receptor (P35462 whole entry): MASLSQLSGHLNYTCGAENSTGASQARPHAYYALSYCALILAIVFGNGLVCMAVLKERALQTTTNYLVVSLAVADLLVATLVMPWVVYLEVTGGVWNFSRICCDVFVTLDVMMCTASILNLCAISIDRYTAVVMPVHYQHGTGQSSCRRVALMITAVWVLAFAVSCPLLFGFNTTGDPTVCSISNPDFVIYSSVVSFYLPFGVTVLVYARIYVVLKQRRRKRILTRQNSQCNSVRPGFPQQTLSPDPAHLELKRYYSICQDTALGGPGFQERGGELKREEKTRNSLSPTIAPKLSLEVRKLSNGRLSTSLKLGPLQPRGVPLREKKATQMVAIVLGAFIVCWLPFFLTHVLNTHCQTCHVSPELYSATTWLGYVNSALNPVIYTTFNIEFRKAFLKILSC
Sequence of Histamine H1 receptor (P35367 whole entry): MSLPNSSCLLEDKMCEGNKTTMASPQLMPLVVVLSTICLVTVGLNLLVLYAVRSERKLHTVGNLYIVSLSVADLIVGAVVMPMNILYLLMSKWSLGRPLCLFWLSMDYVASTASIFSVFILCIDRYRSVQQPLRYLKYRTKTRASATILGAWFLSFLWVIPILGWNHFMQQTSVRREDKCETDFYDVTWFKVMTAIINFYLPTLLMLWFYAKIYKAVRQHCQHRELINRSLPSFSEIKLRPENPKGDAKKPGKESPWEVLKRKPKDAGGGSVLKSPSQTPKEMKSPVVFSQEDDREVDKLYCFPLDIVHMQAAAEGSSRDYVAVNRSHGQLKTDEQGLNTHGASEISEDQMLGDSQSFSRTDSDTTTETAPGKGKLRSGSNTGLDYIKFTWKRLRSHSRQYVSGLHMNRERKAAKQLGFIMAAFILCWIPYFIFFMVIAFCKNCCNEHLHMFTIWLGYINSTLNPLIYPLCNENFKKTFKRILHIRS
Sequence of 5-hydroxytryptamine receptor 5A (P47898 whole entry): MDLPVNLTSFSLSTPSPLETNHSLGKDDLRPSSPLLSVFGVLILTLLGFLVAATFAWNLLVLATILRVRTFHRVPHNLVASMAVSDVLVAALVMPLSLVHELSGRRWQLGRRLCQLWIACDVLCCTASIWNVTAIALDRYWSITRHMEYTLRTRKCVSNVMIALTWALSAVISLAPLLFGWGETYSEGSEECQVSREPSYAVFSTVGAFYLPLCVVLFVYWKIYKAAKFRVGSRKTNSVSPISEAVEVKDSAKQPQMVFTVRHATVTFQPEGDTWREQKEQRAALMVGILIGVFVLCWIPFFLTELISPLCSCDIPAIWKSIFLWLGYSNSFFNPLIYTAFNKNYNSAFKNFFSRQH
Sequence of 5-hydroxytryptamine receptor 2B (P41595 whole entry): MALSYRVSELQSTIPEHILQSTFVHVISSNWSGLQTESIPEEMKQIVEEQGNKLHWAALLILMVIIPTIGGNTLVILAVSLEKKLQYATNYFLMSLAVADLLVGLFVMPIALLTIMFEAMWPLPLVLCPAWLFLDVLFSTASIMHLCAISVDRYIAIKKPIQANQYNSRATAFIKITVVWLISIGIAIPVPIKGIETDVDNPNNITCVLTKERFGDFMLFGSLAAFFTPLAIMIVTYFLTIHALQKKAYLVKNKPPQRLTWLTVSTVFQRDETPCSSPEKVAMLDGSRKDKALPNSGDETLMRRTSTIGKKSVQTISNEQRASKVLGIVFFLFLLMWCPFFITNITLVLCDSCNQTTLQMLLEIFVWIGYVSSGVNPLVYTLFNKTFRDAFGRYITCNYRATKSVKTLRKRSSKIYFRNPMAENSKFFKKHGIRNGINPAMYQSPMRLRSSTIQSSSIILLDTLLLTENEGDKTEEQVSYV
Sequence of D(1B) dopamine receptor (P21918 whole entry): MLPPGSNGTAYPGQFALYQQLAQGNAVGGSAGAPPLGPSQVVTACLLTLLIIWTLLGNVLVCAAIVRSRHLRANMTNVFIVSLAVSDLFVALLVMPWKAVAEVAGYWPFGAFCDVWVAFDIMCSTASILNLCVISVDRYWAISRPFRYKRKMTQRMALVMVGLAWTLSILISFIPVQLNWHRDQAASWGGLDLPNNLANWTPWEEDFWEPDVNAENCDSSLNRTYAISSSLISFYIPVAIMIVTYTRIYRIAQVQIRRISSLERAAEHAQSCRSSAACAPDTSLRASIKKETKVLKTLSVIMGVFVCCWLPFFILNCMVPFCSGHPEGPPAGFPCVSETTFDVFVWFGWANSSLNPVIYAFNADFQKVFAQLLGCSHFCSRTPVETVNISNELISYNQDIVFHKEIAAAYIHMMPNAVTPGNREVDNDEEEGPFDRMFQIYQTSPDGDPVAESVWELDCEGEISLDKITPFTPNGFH

## C[C@H]1C[C@H](C)N1C(=O)[C@@H]1C=C2c3cccc4[nH]cc(c34)CC2N(C)C1 (stereo not given in full)
D(1A) dopamine receptor [1]
  Ki: 290 nM
Rattus norvegicus [2]
  ED50: 0.025 µmol/kg
Rattus norvegicus [3]
  SDL: 50%
Rattus norvegicus [4]
  D: 6%
Rattus norvegicus [5]
  D: 0%
[6]
  Ki: 27 nM
[7]
  Ki: 280 nM
D(2) dopamine receptor
  Ki: 110 nM
Rattus norvegicus [8]
  D: 7%
Histamine H1 receptor
  Ki: 2500 nM
Rattus norvegicus [9]
  D: 0%
  ED50: 0.01 mg/kg
[10]
  Ki: 27 nM
[11]
  Ki: 0.45 nM
Rattus norvegicus [12]
  SDL: 67% and 90%
[13]
  Ki: 2.4 nM
[14]
  Ki: 15 nM
Rattus norvegicus [15]
  SDL: 100%

## CCN(CC)C(=O)[C@@H]1C=C2c3cccc4[nH]cc(c34)C[C@H]2N(C)C1 [LYSERGIDE]
Rattus norvegicus [16]
  ED50: 0.032 µmol/kg
Rattus norvegicus [17]
  SDL: 17%
D(1B) dopamine receptor
  Ki: 340 nM
D(3) dopamine receptor
  Ki: 27 nM
D(4) dopamine receptor
  Ki: 56 nM
Rattus norvegicus [18]
  SDL: 100%
Rattus norvegicus [19]
  D: 0%
[7]
  Ki: 93 nM
D(2) dopamine receptor
  Ki: 120 nM
Rattus norvegicus [20]
  SDL: 75%
D(1A) dopamine receptor [21]
  Ki: 180 nM
Rattus norvegicus [22]
  ED50: 0.045 µmol/kg
Rattus norvegicus [23]
  D: 0%
Rattus norvegicus [24]
  SDL: 58%
Rattus norvegicus [25]
  D: 0%
[26]
  Ki: 3.9 nM
Rattus norvegicus [27]
  D: 0%
